Results published in ChEMBL document CHEMBL1275331, “Discovery of a novel 5-HT(3) antagonist/5-HT(1A) agonist 3-amino-5,6,7,8-tetrahydro-2-{4-[4-(quinolin-2-yl)piperazin-1-yl]butyl}quinazolin-4(3H)-one (TZB-30878) as an orally bioavailable agent for irritable bowel syndrome” (J Med Chem, 2010).
Calls of active or inactive are those of the source. The calls are words filed in the database; no cut-off is given here.

Columns and labels:
[1] = target: Adrenergic receptor alpha-1 (Rattus norvegicus, UniProt P15823+P23944+P43140); experiment: Inhibition of rat alpha1 adrenergic receptor
[2] = target: Histamine H1 receptor (Homo sapiens, UniProt P35367); experiment: Displacement of [3H]pyrilamine from human recombinant histamine H1 receptor
Chain of Histamine H1 receptor (P35367 whole entry): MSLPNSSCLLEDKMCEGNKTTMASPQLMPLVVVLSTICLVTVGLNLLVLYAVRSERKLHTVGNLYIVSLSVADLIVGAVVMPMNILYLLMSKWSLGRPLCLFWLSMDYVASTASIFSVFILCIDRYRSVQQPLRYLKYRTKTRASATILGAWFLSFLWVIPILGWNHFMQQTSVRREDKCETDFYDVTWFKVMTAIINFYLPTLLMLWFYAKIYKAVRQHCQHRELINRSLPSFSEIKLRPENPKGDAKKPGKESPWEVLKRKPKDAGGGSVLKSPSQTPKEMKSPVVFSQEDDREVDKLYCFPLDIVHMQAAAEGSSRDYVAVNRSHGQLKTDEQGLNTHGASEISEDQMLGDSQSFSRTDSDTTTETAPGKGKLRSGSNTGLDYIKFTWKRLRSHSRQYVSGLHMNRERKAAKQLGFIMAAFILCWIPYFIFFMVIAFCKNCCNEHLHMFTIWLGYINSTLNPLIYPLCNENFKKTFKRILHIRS

[3] = Drug level in Sprague-Dawley rat blood at 3 mg/kg, po after 8 hrs by HPLC analysis; format: ADME, organism-based; design: dose 3 mg/kg, route oral; conditions: whole blood, read-out: Drug uptake
How it was run: (§1)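 Total compound concentration was measured in brain and blood at 2, 4 and 8 h after a single oral 3 mg/kg dose. Brain/blood ratio was also derived. Values are mean ± SD of three rats.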

[4] = target: Neuropeptide Y receptor type 2 (Homo sapiens, UniProt P49146); experiment: Displacement of [125I]peptide YY from NPY2 receptor in human KAN-TS cells; format: cell-based
Chain of Neuropeptide Y receptor type 2 (P49146 whole entry): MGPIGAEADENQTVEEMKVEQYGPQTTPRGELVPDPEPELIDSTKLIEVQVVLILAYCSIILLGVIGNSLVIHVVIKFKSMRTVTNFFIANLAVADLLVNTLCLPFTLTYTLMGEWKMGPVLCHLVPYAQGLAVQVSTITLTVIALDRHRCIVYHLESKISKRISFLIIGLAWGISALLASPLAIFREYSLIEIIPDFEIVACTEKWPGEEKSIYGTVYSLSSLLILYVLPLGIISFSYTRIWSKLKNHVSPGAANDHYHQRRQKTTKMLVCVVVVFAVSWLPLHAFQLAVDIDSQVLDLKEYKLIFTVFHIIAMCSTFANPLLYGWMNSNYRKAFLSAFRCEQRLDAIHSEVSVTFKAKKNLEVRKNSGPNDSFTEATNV

[5] = target: D(2) dopamine receptor (Homo sapiens, UniProt P14416); experiment: Inhibition of human dopamine D2 receptor
Chain of D(2) dopamine receptor (P14416 whole entry): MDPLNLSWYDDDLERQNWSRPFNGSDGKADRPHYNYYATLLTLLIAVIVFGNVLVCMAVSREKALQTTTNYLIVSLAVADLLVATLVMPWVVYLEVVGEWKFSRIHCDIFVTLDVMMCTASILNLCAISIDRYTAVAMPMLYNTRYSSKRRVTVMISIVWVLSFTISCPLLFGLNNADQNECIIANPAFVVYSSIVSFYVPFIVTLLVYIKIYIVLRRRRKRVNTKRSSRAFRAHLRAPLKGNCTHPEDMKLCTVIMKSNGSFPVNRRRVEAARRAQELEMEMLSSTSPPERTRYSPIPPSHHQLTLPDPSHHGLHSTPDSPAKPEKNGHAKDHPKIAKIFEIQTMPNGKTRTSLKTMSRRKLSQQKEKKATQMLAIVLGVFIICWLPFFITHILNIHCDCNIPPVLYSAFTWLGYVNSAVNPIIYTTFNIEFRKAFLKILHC

[6] = target: T1, 5-hydroxytryptamine receptor 1A (Homo sapiens, UniProt P08908); experiment: Displacement of [3H]8-OH-DPAT from human 5HT1A receptor expressed in CHO cells by liquid scintillation counting; format: cell-based
T1 sequence (P08908 whole entry): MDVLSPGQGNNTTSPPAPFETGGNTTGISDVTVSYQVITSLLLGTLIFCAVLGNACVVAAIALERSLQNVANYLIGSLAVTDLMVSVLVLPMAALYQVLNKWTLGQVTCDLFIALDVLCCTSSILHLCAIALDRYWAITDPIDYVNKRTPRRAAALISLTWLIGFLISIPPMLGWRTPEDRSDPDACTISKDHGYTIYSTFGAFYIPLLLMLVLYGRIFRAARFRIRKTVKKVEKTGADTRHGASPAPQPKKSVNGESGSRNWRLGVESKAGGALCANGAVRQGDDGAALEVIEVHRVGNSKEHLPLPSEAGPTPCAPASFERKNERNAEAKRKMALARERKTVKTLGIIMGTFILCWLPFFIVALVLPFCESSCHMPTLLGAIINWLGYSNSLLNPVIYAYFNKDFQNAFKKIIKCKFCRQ
How it was run: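 CHO-cell membranes with human 5-HT1A were incubated with 0.25 nmol/L [3H]8-OH-DPAT (final) for 60 min at 27 °C. Buffer: 50 mM Tris-HCl, 10 mM MgSO4, 0.5 mM EDTA, 0.1% ascorbic acid, pH 7.4. Compound came from 270 μmol/L DMSO stock, diluted in buffer. Filtration was through GF/C presoaked in 0.3% polyethyleneimine, with two cold Tris washes. Run in duplicate or triplicate; percent inhibition of binding calculated.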

[7] = target: Adenosine receptor A3 (Homo sapiens, UniProt P0DMS8); experiment: Displacement of [125I]AB-MECA from human recombinant adenosine A3 receptor
Chain of Adenosine receptor A3 (P0DMS8 whole entry): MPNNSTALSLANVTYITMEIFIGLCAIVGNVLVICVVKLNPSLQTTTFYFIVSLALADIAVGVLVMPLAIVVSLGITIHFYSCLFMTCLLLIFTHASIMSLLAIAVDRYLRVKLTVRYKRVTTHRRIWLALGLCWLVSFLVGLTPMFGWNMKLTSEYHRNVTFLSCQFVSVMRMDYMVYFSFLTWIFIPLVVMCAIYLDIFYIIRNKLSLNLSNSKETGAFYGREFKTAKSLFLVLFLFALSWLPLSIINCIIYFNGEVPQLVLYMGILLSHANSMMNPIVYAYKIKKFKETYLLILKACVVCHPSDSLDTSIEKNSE

[8] = target: Mu-type opioid receptor (Homo sapiens, UniProt P35372); experiment: Displacement of [3H]DAMGO from human recombinant mu opioid receptor
Chain of Mu-type opioid receptor (P35372 whole entry): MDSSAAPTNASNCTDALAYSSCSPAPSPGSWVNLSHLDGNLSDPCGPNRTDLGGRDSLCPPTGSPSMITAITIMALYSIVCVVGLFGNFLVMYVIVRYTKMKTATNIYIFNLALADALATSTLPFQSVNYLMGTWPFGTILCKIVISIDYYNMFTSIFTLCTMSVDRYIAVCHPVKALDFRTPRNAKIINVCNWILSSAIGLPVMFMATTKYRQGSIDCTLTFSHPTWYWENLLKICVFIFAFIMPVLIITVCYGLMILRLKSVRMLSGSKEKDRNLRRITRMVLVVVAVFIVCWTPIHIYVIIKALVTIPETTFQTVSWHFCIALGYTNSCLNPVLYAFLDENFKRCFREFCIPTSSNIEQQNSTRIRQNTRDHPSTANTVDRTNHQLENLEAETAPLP

[9] = system: Rattus norvegicus; experiment: Reduction in wrap restraint stress-induced defecation in WAY-100635-treated rat diarrhea-predominant irritable bowel syndrome model at 0.3 to 3 mg/kg, ip administered 20 mins following addition of 5HT1A receptor antagonist WAY-100635; format: functional, organism-based
How it was run: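 Rats received saline (with diluted HCl) or WAY-100635 sc; 20 min later compound or vehicle ip. Five minutes after, lightly anesthetized rats were wrapped for 1 h and feces counted. n = 8 per group, mean (SD); Wilcoxon and nonparametric Dunnett's tests.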

[10] = target: T1, 5-hydroxytryptamine receptor 1A; experiment: Agonist activity at human cloned 5HT1A receptor expressed in CHO cells assessed as stimulation of [35S]GTPgammaS binding after 30 mins by liquid scintillation counting; format: functional, cell-based
How it was run: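 Membranes from CHO cells expressing human 5-HT1A were diluted in 20 mM HEPES/3 mM MgCl2/120 mM NaCl, pH 7.4. They were preincubated with 20 μM GDP and test drug for 20 min at 30 °C, then held on ice for 15 min. [35S]GTPγS (100 pM) was added for 30 min at 30 °C. Samples were filtered, washed with cold HEPES/MgCl2 buffer, and bound radioactivity counted; EC50 and Emax reported.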

[11] = system: Rattus norvegicus; experiment: Induction of 5HT1A receptor-mediated lower lip retraction behavior in rat at 10 mg/kg, iv after 30 mins; format: functional, organism-based; design: dose 10 mg/kg
How it was run: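 Rats were conditioned to test procedures over 2 weeks and acclimated to the test cage for 1 h. Vehicle was saline containing diluted HCl. Lower lip retraction and flat body posture were scored on a 0–3 scale at 5, 10, 20 and 30 min after dosing.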

[12] = target: Sodium-dependent dopamine transporter (Homo sapiens, UniProt Q01959); experiment: Displacement of [3H]BTCP from human recombinant DAT
Chain of Sodium-dependent dopamine transporter (Q01959 whole entry): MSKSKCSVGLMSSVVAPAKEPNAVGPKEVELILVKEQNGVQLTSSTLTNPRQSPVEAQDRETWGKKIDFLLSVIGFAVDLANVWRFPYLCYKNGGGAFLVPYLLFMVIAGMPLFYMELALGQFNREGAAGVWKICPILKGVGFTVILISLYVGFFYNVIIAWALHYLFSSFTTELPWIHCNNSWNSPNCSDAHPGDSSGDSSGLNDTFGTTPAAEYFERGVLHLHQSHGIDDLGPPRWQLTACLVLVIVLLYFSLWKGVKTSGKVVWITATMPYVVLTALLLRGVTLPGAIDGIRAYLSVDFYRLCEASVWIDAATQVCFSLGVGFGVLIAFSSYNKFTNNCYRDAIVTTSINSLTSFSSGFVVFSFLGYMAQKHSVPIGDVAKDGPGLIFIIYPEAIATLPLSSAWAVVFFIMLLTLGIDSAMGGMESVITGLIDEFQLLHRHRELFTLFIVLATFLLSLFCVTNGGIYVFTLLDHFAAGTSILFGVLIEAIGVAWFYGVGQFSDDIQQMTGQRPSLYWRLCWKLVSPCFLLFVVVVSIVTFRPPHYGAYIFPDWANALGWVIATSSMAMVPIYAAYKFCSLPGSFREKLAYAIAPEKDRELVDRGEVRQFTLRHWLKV

[13] = target: Substance-K receptor (Homo sapiens, UniProt P21452); experiment: Displacement of [125I]NKA from human recombinant NK2 receptor
Chain of Substance-K receptor (P21452 whole entry): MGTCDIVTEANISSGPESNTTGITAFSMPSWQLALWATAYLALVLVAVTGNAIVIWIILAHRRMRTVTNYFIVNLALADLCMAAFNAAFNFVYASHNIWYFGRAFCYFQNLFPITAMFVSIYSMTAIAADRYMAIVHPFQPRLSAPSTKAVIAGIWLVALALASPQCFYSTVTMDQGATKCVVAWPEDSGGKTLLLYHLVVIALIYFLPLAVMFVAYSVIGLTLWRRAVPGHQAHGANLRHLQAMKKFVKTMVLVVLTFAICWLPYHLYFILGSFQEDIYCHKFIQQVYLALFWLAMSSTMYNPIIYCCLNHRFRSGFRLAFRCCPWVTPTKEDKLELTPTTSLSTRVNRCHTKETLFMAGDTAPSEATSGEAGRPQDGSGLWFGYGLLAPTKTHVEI

[14] = target: T2, Adrenergic receptor alpha-2 (Rattus norvegicus, UniProt P22086+P19328+P22909); experiment: Inhibition of rat alpha2 adrenergic receptor
[15] = Drug level in Sprague-Dawley rat brain at 3 mg/kg, po after 2 hrs by HPLC analysis; format: ADME, organism-based; design: dose 3 mg/kg, route oral; conditions: read-out: Drug uptake; how it was run: as §1
[16] = target: Muscarinic acetylcholine receptor M2 (Homo sapiens, UniProt P08172); experiment: Displacement of [3H]AF-DX384 from human recombinant muscarinic M2 receptor
Chain of Muscarinic acetylcholine receptor M2 (P08172 whole entry): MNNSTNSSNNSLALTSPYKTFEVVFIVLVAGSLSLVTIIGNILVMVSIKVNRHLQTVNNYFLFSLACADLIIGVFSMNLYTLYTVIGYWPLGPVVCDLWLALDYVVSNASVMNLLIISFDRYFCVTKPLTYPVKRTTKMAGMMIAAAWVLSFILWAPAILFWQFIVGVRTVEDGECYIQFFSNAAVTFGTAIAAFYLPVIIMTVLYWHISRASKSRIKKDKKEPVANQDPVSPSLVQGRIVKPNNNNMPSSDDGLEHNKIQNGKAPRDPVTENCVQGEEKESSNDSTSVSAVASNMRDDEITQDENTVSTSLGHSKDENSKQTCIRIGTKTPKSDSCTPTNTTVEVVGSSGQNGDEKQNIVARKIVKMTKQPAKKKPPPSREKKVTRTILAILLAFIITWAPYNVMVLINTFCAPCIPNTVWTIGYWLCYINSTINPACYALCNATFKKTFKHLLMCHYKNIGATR

[17] = target: T2, Adrenergic receptor alpha-2; experiment: Displacement of [3H]RX821002 from rat cerebral cortex alpha2 adrenergic receptor; format: tissue-based
[18] = target: 5-hydroxytryptamine receptor 1B (Rattus norvegicus, UniProt P28564); experiment: Displacement of [125I]CYP from rat cerebral cortex 5HT1B receptor in presence of 30 uM propranolol; format: tissue-based
Chain of 5-hydroxytryptamine receptor 1B (P28564 whole entry): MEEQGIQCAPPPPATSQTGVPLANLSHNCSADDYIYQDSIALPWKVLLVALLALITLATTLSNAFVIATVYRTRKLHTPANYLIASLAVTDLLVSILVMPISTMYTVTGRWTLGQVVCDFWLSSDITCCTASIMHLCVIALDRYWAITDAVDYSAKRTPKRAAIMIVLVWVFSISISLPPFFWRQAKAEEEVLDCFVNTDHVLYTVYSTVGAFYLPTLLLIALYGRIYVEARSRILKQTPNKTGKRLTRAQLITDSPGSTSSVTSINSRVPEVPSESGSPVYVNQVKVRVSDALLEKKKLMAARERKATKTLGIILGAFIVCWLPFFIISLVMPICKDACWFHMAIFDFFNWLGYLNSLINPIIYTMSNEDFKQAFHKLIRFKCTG

[19] = target: Muscarinic acetylcholine receptor M1 (Homo sapiens, UniProt P11229); experiment: Displacement of [3H]pirenzepine from human recombinant muscarinic M1 receptor
Chain of Muscarinic acetylcholine receptor M1 (P11229 whole entry): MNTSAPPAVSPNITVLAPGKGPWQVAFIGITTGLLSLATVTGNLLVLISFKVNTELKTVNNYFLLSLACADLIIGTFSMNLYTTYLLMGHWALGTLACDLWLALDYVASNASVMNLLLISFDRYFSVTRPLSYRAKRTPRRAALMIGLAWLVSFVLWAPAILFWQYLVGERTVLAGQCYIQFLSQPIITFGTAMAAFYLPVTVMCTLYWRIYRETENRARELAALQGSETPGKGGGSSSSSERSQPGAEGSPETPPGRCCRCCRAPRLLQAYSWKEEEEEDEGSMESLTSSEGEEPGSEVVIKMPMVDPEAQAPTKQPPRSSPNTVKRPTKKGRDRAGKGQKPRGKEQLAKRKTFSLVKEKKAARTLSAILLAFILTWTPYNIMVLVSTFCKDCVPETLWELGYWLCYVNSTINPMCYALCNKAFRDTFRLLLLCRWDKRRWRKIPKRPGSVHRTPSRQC

[20] = target: Adenosine receptor A2a (Homo sapiens, UniProt P29274); experiment: Displacement of [3H]CGS21680 from human recombinant adenosine A2A receptor
Chain of Adenosine receptor A2a (P29274 whole entry): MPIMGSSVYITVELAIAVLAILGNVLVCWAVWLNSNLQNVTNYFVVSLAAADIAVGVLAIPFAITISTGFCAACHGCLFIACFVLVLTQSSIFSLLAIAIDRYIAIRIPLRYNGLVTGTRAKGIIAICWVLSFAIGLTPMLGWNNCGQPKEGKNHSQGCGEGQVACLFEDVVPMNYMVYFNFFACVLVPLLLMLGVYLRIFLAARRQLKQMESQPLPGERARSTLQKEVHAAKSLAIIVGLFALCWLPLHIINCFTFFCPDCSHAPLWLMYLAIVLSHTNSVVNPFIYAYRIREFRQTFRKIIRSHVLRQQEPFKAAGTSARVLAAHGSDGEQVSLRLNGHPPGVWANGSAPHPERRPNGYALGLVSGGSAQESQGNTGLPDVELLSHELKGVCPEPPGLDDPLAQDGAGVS

**Q.** With `Nn1c(CCCCN2CCN(c3ccc4ccccc4n3)CC2)nc2c(c1=O)CCCC2` as the compound, how does the IC50 [1] read?
**A.** > 100 nM

**Q.** What about the IC50 [2] of the same compound?
**A.** 1000 nM

**Q.** And the concentration at 8 h [3]?
**A.** 9.97 nM

**Q.** What about the IC50 [4] of the same compound?
**A.** > 1000 nM

**Q.** What about the IC50 [5] of the same compound?
**A.** > 100 nM

**Q.** And the IC50 [6]?
**A.** 1.4 nM

**Q.** What about the IC50 [7] of the same compound?
**A.** > 1000 nM

**Q.** And the IC50 [8]?
**A.** > 1000 nM

**Q.** What about the inhibition [9] of the same compound?
**A.** inactive

**Q.** And the EC50 [10]?
**A.** 22.3 nM

**Q.** What about the Activity [11] of the same compound?
**A.** Active

**Q.** What about the IC50 [12] of the same compound?
**A.** > 1000 nM

**Q.** What about the IC50 [13] of the same compound?
**A.** > 1000 nM

**Q.** And the IC50 [14]?
**A.** > 100 nM

**Q.** And the concentration at 2 h [15]?
**A.** 160 nM

**Q.** What about the IC50 [16] of the same compound?
**A.** > 1000 nM

**Q.** And the IC50 [17]?
**A.** > 1 ×10⁻⁶ mol/L

**Q.** What about the IC50 [18] of the same compound?
**A.** > 1000 nM

**Q.** What about the IC50 [19] of the same compound?
**A.** > 1000 nM

**Q.** And the IC50 [20]?
**A.** > 1000 nM
